Source: ChEMBL document CHEMBL3272198, “Preparation and in vitro antifungal activities of some quinolizidine derived hemiaminals and beta-tert-amino sulfides” (1976)
Calls of active or inactive are those of the source. The rule behind the calls is not given here.

Assays:
Blastomyces dermatitidis [1] = test: Antifungal activity against Blastomyces dermatitidis Gilchrist & Stokes isolate 1107 at 60 ug/ml after 3 weeks (reference value: 40 mm); type: functional; settings: Gilchrist & Stokes isolate 1107, 504 h, read-out: DIZ
How it was run: (§1)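 Mycelial phase grown on Sabouraud dextrose agar at 25°C. Agar pH was set to 6 before the test solution was added and was 5.0-5.5 after. Test solutions contained HOAc and Me2SO, and solvent and blank controls were included. Each quadrant was center-inoculated with a 2 × 2 mm piece of a 2-week-old mycelial culture. Colony diameter was measured weekly for 3 weeks and reported as total increments (mm). Duplicates were run.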

Blastomyces dermatitidis [2] = test: Antifungal activity against Blastomyces dermatitidis Gilchrist & Stokes isolate 1107 at 20 ug/ml after 3 weeks (reference value: 40 mm); type: functional; settings: Gilchrist & Stokes isolate 1107, 504 h, read-out: DIZ
Sporotrichum = test: Antifungal activity against Sporotrichum schenckii Hektoen & Perkins (1109) at 40 to 80 ug/ml after 2 weeks; type: functional, organism-based
How it was run: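 Compound in aqueous HOAc/Me2SO was filter-sterilized and mixed into melted (50°) Sabouraud dextrose agar. Agar pH was 7.0-7.5 before addition and 6.0-6.5 after, giving final levels of 10-100 μg/ml. Quadrant plates were center-inoculated with a 2 × 2 mm piece of a 2-week-old mycelial culture, sealed and kept at 25°C. Colony expansion was measured weekly, with solvent and blank controls, in duplicate.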

Histoplasma capsulatum [3] = test: Antifungal activity against Histoplasma capsulatum Darling isolate 1106 at 80 ug/ml after 1 week (reference value: 14 mm); type: functional
Histoplasma capsulatum [4] = test: Antifungal activity against Histoplasma capsulatum Darling isolate 1106 at 60 ug/ml after 1 week (reference value: 14 mm); type: functional
Histoplasma capsulatum [5] = test: Antifungal activity against Histoplasma capsulatum Darling isolate 1106 at 40 ug/ml after 1 week (reference value: 14 mm); type: functional
Histoplasma capsulatum [6] = test: Antifungal activity against Histoplasma capsulatum Darling isolate 1106 at 10 ug/ml after 2 weeks (reference value: 25 mm); type: functional; settings: Darling isolate 1106, 336 h, read-out: DIZ
Histoplasma capsulatum [7] = test: Antifungal activity against Histoplasma capsulatum Darling isolate 1106 at 80 ug/ml after 3 weeks (reference value: 31 mm); type: functional
Histoplasma capsulatum [8] = test: Antifungal activity against Histoplasma capsulatum Darling isolate 1106 at 20 ug/ml after 3 weeks (reference value: 31 mm); type: functional; settings: Darling isolate 1106, 504 h, read-out: DIZ
Histoplasma capsulatum [9] = test: Antifungal activity against Histoplasma capsulatum Darling isolate 1106 at 10 ug/ml after 3 weeks (reference value: 31 mm); type: functional; settings: Darling isolate 1106, 504 h, read-out: DIZ
Blastomyces dermatitidis [10] = test: Antifungal activity against Blastomyces dermatitidis Gilchrist & Stokes isolate 1099 at 100 ug/ml after 1 week (reference value: 14 mm); type: functional
Blastomyces dermatitidis [11] = test: Antifungal activity against Blastomyces dermatitidis Gilchrist & Stokes isolate 1099 at 80 ug/ml after 1 week (reference value: 14 mm); type: functional
Blastomyces dermatitidis [12] = test: Antifungal activity against Blastomyces dermatitidis Gilchrist & Stokes isolate 1099 at 20 ug/ml after 1 week (reference value: 14 mm); type: functional; settings: Gilchrist & Stokes isolate 1099, 168 h, read-out: DIZ; how it was run: as §1
Blastomyces dermatitidis [13] = test: Antifungal activity against Blastomyces dermatitidis Gilchrist & Stokes isolate 1099 at 60 ug/ml after 2 weeks (reference value: 27 mm); type: functional; settings: Gilchrist & Stokes isolate 1099, 336 h, read-out: DIZ; how it was run: as §1
Blastomyces dermatitidis [14] = test: Antifungal activity against Blastomyces dermatitidis Gilchrist & Stokes isolate 1099 at 40 ug/ml after 2 weeks (reference value: 27 mm); type: functional; settings: Gilchrist & Stokes isolate 1099, 336 h, read-out: DIZ; how it was run: as §1
Blastomyces dermatitidis [15] = test: Antifungal activity against Blastomyces dermatitidis Gilchrist & Stokes isolate 1099 at 20 ug/ml after 2 weeks (reference value: 27 mm); type: functional; settings: Gilchrist & Stokes isolate 1099, 336 h, read-out: DIZ
Blastomyces dermatitidis [16] = test: Antifungal activity against Blastomyces dermatitidis Gilchrist & Stokes isolate 1099 at 10 ug/ml after 2 weeks (reference value: 27 mm); type: functional; settings: Gilchrist & Stokes isolate 1099, 336 h, read-out: DIZ; how it was run: as §1
Blastomyces dermatitidis [17] = test: Antifungal activity against Blastomyces dermatitidis Gilchrist & Stokes isolate 1099 at 60 ug/ml after 3 weeks (reference value: 34 mm); type: functional; settings: Gilchrist & Stokes isolate 1099, 504 h, read-out: DIZ; how it was run: as §1
Blastomyces dermatitidis [18] = test: Antifungal activity against Blastomyces dermatitidis Gilchrist & Stokes isolate 1099 at 20 ug/ml after 3 weeks (reference value: 34 mm); type: functional; settings: Gilchrist & Stokes isolate 1099, 504 h, read-out: DIZ
Blastomyces dermatitidis [19] = test: Antifungal activity against Blastomyces dermatitidis Gilchrist & Stokes isolate 1107 at 100 ug/ml after 1 week (reference value: 20 mm); type: functional
Blastomyces dermatitidis [20] = test: Antifungal activity against Blastomyces dermatitidis Gilchrist & Stokes isolate 1107 at 40 ug/ml after 1 week (reference value: 20 mm); type: functional
Blastomyces dermatitidis [21] = test: Antifungal activity against Blastomyces dermatitidis Gilchrist & Stokes isolate 1107 at 10 ug/ml after 1 week (reference value: 20 mm); type: functional; settings: Gilchrist & Stokes isolate 1107, 168 h, read-out: DIZ; how it was run: as §1
Blastomyces dermatitidis [22] = test: Antifungal activity against Blastomyces dermatitidis Gilchrist & Stokes isolate 1107 at 100 ug/ml after 2 weeks (reference value: 35 mm); type: functional; how it was run: as §1
Blastomyces dermatitidis [23] = test: Antifungal activity against Blastomyces dermatitidis Gilchrist & Stokes isolate 1107 at 80 ug/ml after 2 weeks (reference value: 35 mm); type: functional; settings: Gilchrist & Stokes isolate 1107, 336 h, read-out: DIZ; how it was run: as §1
Blastomyces dermatitidis [24] = test: Antifungal activity against Blastomyces dermatitidis Gilchrist & Stokes isolate 1107 at 40 ug/ml after 2 weeks (reference value: 35 mm); type: functional; settings: Gilchrist & Stokes isolate 1107, 336 h, read-out: DIZ; how it was run: as §1
Blastomyces dermatitidis [25] = test: Antifungal activity against Blastomyces dermatitidis Gilchrist & Stokes isolate 1107 at 20 ug/ml after 2 weeks (reference value: 35 mm); type: functional; settings: Gilchrist & Stokes isolate 1107, 336 h, read-out: DIZ
Histoplasma capsulatum [26] = test: Antifungal activity against Histoplasma capsulatum Darling isolate 1098 at 100 ug/ml after 1 week (reference value: 12 mm); type: functional
Histoplasma capsulatum [27] = test: Antifungal activity against Histoplasma capsulatum Darling isolate 1098 at 60 ug/ml after 1 week (reference value: 12 mm); type: functional
Histoplasma capsulatum [28] = test: Antifungal activity against Histoplasma capsulatum Darling isolate 1098 at 40 ug/ml after 1 week (reference value: 12 mm); type: functional; settings: Darling isolate 1098, 168 h, read-out: DIZ
Histoplasma capsulatum [29] = test: Antifungal activity against Histoplasma capsulatum Darling isolate 1098 at 100 ug/ml after 2 weeks (reference value: 21 mm); type: functional
Histoplasma capsulatum [30] = test: Antifungal activity against Histoplasma capsulatum Darling isolate 1098 at 40 ug/ml after 2 weeks (reference value: 21 mm); type: functional; settings: Darling isolate 1098, 336 h, read-out: DIZ
Histoplasma capsulatum [31] = test: Antifungal activity against Histoplasma capsulatum Darling isolate 1098 at 20 ug/ml after 2 weeks (reference value: 21 mm); type: functional; settings: Darling isolate 1098, 336 h, read-out: DIZ
Histoplasma capsulatum [32] = test: Antifungal activity against Histoplasma capsulatum Darling isolate 1098 at 100 ug/ml after 3 weeks (reference value: 28 mm); type: functional
Histoplasma capsulatum [33] = test: Antifungal activity against Histoplasma capsulatum Darling isolate 1098 at 20 ug/ml after 3 weeks (reference value: 28 mm); type: functional; settings: Darling isolate 1098, 504 h, read-out: DIZ

C[C@@H]1CC[C@@H](c2ccoc2)N2C(O)[C@@](C)(Sc3ccccc3)CC[C@@H]12 (some centres undefined)
zone of inhibition at 60 µg/mL (Blastomyces dermatitidis [1]): 14 mm
zone of inhibition at 20 µg/mL (Blastomyces dermatitidis [2]): 22 mm
diameter of the inhibition zone (DIZ) (Sporotrichum): Active
Activity (Histoplasma capsulatum [3]): Active
Activity (Histoplasma capsulatum [4]): Active
Activity (Histoplasma capsulatum [5]): inactive
zone of inhibition at 10 µg/mL (Histoplasma capsulatum [6]): 19 mm
Activity (Histoplasma capsulatum [7]): Active
zone of inhibition at 20 µg/mL (Histoplasma capsulatum [8]): 15 mm
zone of inhibition at 10 µg/mL (Histoplasma capsulatum [9]): 25 mm
Activity (Blastomyces dermatitidis [10]): Active
Activity (Blastomyces dermatitidis [11]): Active
zone of inhibition at 20 µg/mL (Blastomyces dermatitidis [12]): 7 mm
zone of inhibition at 60 µg/mL (Blastomyces dermatitidis [13]): 6 mm
zone of inhibition at 40 µg/mL (Blastomyces dermatitidis [14]): 10 mm
zone of inhibition at 20 µg/mL (Blastomyces dermatitidis [15]): 14 mm
zone of inhibition at 10 µg/mL (Blastomyces dermatitidis [16]): 20 mm
zone of inhibition at 60 µg/mL (Blastomyces dermatitidis [17]): 9 mm
zone of inhibition at 20 µg/mL (Blastomyces dermatitidis [18]): 18 mm
Activity (Blastomyces dermatitidis [19]): Active
Activity (Blastomyces dermatitidis [20]): inactive
zone of inhibition at 10 µg/mL (Blastomyces dermatitidis [21]): 13 mm
Activity (Blastomyces dermatitidis [22]): Active
zone of inhibition at 80 µg/mL (Blastomyces dermatitidis [23]): 3 mm
zone of inhibition at 40 µg/mL (Blastomyces dermatitidis [24]): 15 mm
zone of inhibition at 20 µg/mL (Blastomyces dermatitidis [25]): 18 mm
Activity (Histoplasma capsulatum [26]): Active
Activity (Histoplasma capsulatum [27]): Active
zone of inhibition at 40 µg/mL (Histoplasma capsulatum [28]): 6 mm
Activity (Histoplasma capsulatum [29]): Active
zone of inhibition at 40 µg/mL (Histoplasma capsulatum [30]): 9 mm
zone of inhibition at 20 µg/mL (Histoplasma capsulatum [31]): 14 mm
Activity (Histoplasma capsulatum [32]): Active
zone of inhibition at 20 µg/mL (Histoplasma capsulatum [33]): 18 mm
